Assay results reported in the M2OR odorant receptor database.

Assays:
Conditions in all cases: stereoisomer not certain
[1] = molecular target: OR8B8 (Homo sapiens) (UniProt Q15620)
Outline: (§1)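 Each receptor–molecule pair is labelled responsive or non-responsive (inactive) according to whether the original authors judged the measured signal statistically different from baseline. The data were taken from the main text and supplementary material of published papers and checked for typos and inconsistencies. Assay methods differed by source, with transient luciferase assays in mammalian cell lines being common.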

[2] = tested on: OR8B8 L101P
Chain of OR8B8 L101P (as listed by the source, stated change not applied): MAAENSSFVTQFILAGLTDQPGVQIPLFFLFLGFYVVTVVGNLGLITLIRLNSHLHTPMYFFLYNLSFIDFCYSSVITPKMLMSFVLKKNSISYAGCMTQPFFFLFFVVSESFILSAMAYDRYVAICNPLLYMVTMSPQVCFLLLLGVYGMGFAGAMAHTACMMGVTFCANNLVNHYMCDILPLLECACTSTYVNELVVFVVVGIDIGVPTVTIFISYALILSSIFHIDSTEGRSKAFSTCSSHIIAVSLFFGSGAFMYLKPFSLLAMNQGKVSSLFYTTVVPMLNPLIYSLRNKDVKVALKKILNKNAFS
Outline: as §1

[3] = tested on: OR8D1 C127G L194P
Outline: as §1

[4] = tested on: OR8D1 L194P
Chain of OR8D1 L194P (as listed by the source, stated change not applied): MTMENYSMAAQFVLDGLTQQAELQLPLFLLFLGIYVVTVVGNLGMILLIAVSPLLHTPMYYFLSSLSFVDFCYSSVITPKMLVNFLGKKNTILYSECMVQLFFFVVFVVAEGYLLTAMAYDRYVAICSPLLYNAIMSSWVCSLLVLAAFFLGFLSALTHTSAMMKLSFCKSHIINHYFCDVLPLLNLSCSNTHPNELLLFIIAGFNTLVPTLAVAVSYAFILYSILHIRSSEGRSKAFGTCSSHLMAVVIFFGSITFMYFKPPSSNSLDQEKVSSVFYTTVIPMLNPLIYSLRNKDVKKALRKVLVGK
Outline: as §1

[5] = molecular target: OR8D2 (Homo sapiens) (UniProt Q9GZM6)
Chain of OR8D2 (Homo sapiens) (Q9GZM6 whole entry): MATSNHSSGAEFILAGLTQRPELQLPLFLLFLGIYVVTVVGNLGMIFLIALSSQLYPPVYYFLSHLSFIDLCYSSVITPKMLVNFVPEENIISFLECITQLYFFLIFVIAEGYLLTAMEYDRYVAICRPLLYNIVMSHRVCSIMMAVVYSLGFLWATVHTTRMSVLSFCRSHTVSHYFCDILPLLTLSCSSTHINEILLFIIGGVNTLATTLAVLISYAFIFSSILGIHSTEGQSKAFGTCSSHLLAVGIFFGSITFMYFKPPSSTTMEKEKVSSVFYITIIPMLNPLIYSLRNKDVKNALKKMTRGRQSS
Outline: as §1

[6] = molecular target: OR8D4 (Homo sapiens) (UniProt Q8NGM9)
Chain of OR8D4 (Homo sapiens) (Q8NGM9 whole entry): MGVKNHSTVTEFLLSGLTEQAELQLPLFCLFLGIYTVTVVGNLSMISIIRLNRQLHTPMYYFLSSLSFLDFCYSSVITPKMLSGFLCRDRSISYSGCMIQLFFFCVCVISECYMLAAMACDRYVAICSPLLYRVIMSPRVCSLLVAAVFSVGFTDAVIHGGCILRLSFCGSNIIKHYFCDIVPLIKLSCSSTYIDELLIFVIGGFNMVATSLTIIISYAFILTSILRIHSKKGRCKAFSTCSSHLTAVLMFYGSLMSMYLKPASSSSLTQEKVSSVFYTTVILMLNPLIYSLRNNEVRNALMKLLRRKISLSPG
Outline: as §1

[7] = tested on: OR8D4 C120Y R133K
Outline: as §1

[8] = molecular target: OR8G1 (Homo sapiens) (UniProt Q15617)
Chain of OR8G1 (Homo sapiens) (Q15617 whole entry): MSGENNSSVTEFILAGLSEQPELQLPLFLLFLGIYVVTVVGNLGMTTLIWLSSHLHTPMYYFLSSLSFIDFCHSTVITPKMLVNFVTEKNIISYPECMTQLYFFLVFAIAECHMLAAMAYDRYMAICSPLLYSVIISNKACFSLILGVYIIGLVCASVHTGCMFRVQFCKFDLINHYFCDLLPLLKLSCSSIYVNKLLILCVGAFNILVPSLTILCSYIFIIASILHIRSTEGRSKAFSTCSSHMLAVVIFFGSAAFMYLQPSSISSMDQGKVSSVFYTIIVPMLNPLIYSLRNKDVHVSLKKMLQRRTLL
Outline: as §1

[9] = molecular target: OR8G5 (Homo sapiens) (UniProt Q8NG78)
Chain of OR8G5 (Homo sapiens) (Q8NG78 whole entry): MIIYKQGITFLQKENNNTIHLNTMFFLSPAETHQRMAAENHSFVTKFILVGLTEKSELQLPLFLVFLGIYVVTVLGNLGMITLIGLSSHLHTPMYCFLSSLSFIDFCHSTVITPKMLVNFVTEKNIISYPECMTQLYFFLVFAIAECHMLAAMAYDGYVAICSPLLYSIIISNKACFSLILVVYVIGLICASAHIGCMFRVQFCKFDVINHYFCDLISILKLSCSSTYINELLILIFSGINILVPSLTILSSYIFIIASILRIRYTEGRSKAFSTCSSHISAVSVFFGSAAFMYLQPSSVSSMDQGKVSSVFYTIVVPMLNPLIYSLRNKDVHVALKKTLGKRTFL
Outline: as §1

Measured: odorant receptor agonist call;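 further: active if original authors judged signal statistically different from baseline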

Chain of OR8B8 (Homo sapiens) (Q15620 whole entry): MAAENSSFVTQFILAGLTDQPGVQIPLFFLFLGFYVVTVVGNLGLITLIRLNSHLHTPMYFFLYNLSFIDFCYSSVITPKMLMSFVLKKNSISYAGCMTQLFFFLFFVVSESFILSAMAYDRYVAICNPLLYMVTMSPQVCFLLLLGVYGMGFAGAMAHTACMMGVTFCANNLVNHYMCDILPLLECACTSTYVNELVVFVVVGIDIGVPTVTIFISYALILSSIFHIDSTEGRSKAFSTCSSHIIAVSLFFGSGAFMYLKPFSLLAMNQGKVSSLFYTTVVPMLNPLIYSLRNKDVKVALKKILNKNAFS

C=CCOC(=O)Cc1ccccc1
inactive: all assays above

Cc1c([N+](=O)[O-])c(C)c([N+](=O)[O-])c(C(C)(C)C)c1[N+](=O)[O-]
inactive: [1] | [5] | [6] | [8] | [9]
